The source made the active and inactive calls. The rule behind the calls is not given here.

We go through eight compounds from ChEMBL document CHEMBL3272247, “Synthesis, antifertility activity, and protein binding affinity of 7(8 leads to 11 alpha)abeo steroids” (1977).

The target in experiment [1] is T1, Progesterone receptor (Oryctolagus cuniculus) (UniProt P06186).
T1 sequence (whole entry): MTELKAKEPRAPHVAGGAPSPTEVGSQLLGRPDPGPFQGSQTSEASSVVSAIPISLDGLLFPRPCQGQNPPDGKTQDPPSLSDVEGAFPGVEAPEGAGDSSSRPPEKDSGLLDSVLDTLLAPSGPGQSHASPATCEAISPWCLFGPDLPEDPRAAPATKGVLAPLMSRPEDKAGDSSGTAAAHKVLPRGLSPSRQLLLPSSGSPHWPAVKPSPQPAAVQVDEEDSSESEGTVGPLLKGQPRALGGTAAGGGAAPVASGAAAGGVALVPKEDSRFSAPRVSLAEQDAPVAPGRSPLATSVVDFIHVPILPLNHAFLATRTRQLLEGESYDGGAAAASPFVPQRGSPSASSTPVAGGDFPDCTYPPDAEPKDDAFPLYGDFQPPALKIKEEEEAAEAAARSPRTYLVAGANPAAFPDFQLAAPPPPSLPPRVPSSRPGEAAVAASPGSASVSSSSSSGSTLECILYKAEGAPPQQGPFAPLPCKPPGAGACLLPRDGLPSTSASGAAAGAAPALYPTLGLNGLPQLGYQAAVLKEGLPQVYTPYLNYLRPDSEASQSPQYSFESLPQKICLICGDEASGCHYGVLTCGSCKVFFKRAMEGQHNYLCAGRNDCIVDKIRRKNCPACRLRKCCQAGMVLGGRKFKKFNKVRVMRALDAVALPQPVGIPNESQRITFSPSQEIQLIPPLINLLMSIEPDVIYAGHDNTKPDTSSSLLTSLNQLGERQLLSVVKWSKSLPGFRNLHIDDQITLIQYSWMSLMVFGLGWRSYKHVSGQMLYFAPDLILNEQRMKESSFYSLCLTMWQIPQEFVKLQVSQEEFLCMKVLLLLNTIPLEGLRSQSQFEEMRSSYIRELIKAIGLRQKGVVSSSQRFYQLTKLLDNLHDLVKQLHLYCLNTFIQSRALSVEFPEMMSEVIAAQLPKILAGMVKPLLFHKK
Description: Displacement of [3H]progesterone from rabbit progesterone receptor after 24 hrs at 0.1 nM to 10 mM. In a few lines: (§1)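 Uterine cytosol from TE buffer (Tris-HCl, 1 mM EDTA, pH 7.4) homogenate by ultracentrifugation. Competitor 0.1 nM–10 mM with constant label ([3H]estradiol 6000 cpm or [3H]progesterone 20000 cpm), 24 h at 4 °C, started by cytosol addition. Bound label isolated; RBA derived against unlabeled estradiol or progesterone standard curves.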
On the technique in general: Loss of bound radioactivity is the signal in a displacement assay; it reports binding, not function.

The test system of experiment [2] is Oryctolagus cuniculus. Description: Progestational activity in Clauberg rabbit at 20 mg/kg/day, sc. It is filed as functional, organism-based. In a few lines:
(§2)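 Immature rabbit (Clauberg); uterine stimulation measured for progestational activity, and its antagonism for antiprogestational activity.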

Experiment [3] relates to Oryctolagus cuniculus. The experiment can be described thus: Antiprogestational activity in Clauberg rabbit at 20 mg/kg/day, sc. Format: functional, organism-based. In a few lines:
as §2

The species named for experiment [4] is Oryctolagus cuniculus. Description: Displacement of [3H]estradiol from rabbit estrogen receptor after 24 hrs at 0.1 nM to 10 mM. In a few lines:
as §1

Experiment [5] deals with Rattus norvegicus. Description: Antiuterotropic activity in rat assessed as D-estradiol-induced increase in uterine weight inhibition of at 5 mg/kg/day, sc administered for 3 days. Format: functional, organism-based. In a few lines: (§3)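 Immature female rats, 45–55 g, given estradiol together with test compound daily for three consecutive days as sesame oil suspension (0.1 mL); vehicle-only controls. Uteri excised, cleaned and weighed to nearest 0.2 mg the day after last treatment.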

The subject of experiment [6] is Rattus norvegicus. Description: Antifertility activity in Sprague-Dawley rat assessed as no implantation at 4 mg/kg/day, sc administered for 5 days measured on day 10. Format: functional, organism-based. In a few lines: (§4)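 Mated females dosed in sesame oil (0.1 mL) over 5 days from day 0 of pregnancy (sperm-positive day). Autopsy on day 10 of presumptive pregnancy; normal and resorbing fetuses counted. ED100 = dose (mg/kg/day) giving no implantation sites.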

The test system of experiment [7] is Rattus norvegicus. The experiment can be described thus: Antiandrogenic activity in rat assessed as inhibition of androgen stimulation of seminal vesicle at 30 mg/kg/day, sc. Format: functional, organism-based. In a few lines: (§5)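 Immature, castrated male rats; test compound assessed for ability to inhibit androgen stimulation of seminal vesicle, ventral prostate and levator ani weight.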

Experiment [8] has as its system Rattus norvegicus. The experiment can be described thus: Antiandrogenic activity in rat assessed as inhibition of androgen stimulation of ventral prostate at 30 mg/kg/day, sc. To be noted: Prostate gland. It is filed as functional, organism-based. In a few lines: as §5
The test system of experiment [9] is Rattus norvegicus. Description: Antiandrogenic activity in rat assessed as inhibition of androgen stimulation of levator ani weight at 30 mg/kg/day, sc. It is filed as functional, organism-based. In a few lines:
as §5

Experiment [10] concerns Rattus norvegicus. Description: Uterotropic activity in rat at 1 mg/kg/day, sc administered for 3 days relative to ethynylestradiol. The settings on record: Uterus.
Experiment [11] deals with Rattus norvegicus. The experiment can be described thus: Uterotropic activity in sc dosed rat administered for 3 days relative to estradiol. Format: functional, Uterus. In a few lines:
(§6)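 Immature female rats, 45–55 g, dosed daily for 3 days with sesame oil suspension (0.1 mL); vehicle controls. Uteri removed, cleaned, weighed (nearest 0.2 mg) next day. Expressed as percent activity relative to estradiol (sc) or ethynylestradiol (oral).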

In experiment [12] the test system is Rattus norvegicus. The experiment can be described thus: Antifertility activity in sc dosed Sprague-Dawley rat assessed as no implantation administered for 5 days measured on day 10. It is filed as functional. In a few lines:
as §4

For experiment [13], the system named is Rattus norvegicus. The experiment can be described thus: Uterotropic activity in po dosed rat administered for 3 days relative to ethynylestradiol. Format: functional, Uterus. In a few lines: as §6
Experiment [14] has as its system Rattus norvegicus. Description: Antiuterotropic activity in rat assessed as D-estradiol-induced increase in uterine weight inhibition of at 10 ug/kg/day, po administered for 3 days. It is filed as functional, organism-based. In a few lines: as §3
Experiment [15] concerns Rattus norvegicus. The experiment can be described thus: Antifertility activity in Sprague-Dawley rat assessed as no implantation at 6.8 mg/kg/day, po administered for 5 days measured on day 10. Format: functional, organism-based. In a few lines: as §4
The test system of experiment [16] is Oryctolagus cuniculus. Description: Progestational activity in Clauberg rabbit at 10 mg/kg/day, po. Format: functional, organism-based. In a few lines: as §2
In experiment [17] the test system is Oryctolagus cuniculus. The experiment can be described thus: Antiprogestational activity in Clauberg rabbit at 10 mg/kg/day, po. Format: functional, organism-based. In a few lines:
as §2

In experiment [18] the test system is Oryctolagus cuniculus. The experiment can be described thus: Progestational activity in Clauberg rabbit at 10 mg/kg/day, sc. Format: functional, organism-based. In a few lines: as §2
The subject of experiment [19] is Oryctolagus cuniculus. The experiment can be described thus: Antiprogestational activity in Clauberg rabbit at 10 mg/kg/day, sc. It is filed as functional, organism-based. In a few lines:
as §2

The subject of experiment [20] is Rattus norvegicus. Description: Antifertility activity in Sprague-Dawley rat assessed as no implantation at 10 mg/kg/day, sc administered for 5 days measured on day 10. Format: functional, organism-based. In a few lines:
as §4

In the case of `CC(=O)[C@H]1CC[C@H]2C[C@@H]3[C@@H](CCC4=CC(=O)CC[C@H]43)C[C@@]21C`, the RBA in [1] was determined as 1.2. In addition, the outcome in the experiment on Oryctolagus cuniculus [2] and in the experiment on Oryctolagus cuniculus [3] was inactive.
Turning to `C[C@]12C[C@@H]3CCC4=C(CCC(=O)C4)[C@@H]3C[C@@H]1CC[C@@H]2O`, the RBA was less than 0.085 in the experiment filed under Oryctolagus cuniculus [4] and less than 0.4 in experiment [1]. In addition, the outcome with Rattus norvegicus [5], in the experiment on Rattus norvegicus [6], in the experiment on Rattus norvegicus [7], with Rattus norvegicus [8], in the experiment with Rattus norvegicus [9] and in the experiment on Rattus norvegicus [10] was inactive.
`C[C@]12C[C@@H]3CCc4cc(O)ccc4[C@@H]3C[C@@H]1CC[C@@H]2O` returned an RBA in the experiment filed under Oryctolagus cuniculus [4] of 2.9. Further, the “relative binding affinity (RBA)” value with Rattus norvegicus [11] was 0.02. The ED100 in the experiment with Rattus norvegicus [12] is reported as 1 mg/kg/day.
In the case of `C#C[C@]1(O)CC[C@H]2C[C@H]3c4ccc(O)cc4CC[C@H]3C[C@@]21C`, the RBA in the experiment listed under Oryctolagus cuniculus [4] is 4.4; in experiment [1], less than 0.4. Further, the “relative binding affinity (RBA)” value in the experiment with Rattus norvegicus [13] is 0.18. For the same compound, the result in the experiment with Rattus norvegicus [14] and in the experiment on Rattus norvegicus [15] was inactive.
As for `C#C[C@]1(O)CC[C@H]2C[C@@H]3[C@@H](CCC4=CC(=O)CC[C@H]43)C[C@@]21C`, the RBA in experiment [1] was 2. Further, the outcome in the experiment on Oryctolagus cuniculus [16] and with Oryctolagus cuniculus [17] was inactive.
In [1], `CC(=O)[C@H]1CC[C@H]2C[C@@H]3[C@@H](CCC4CC(=O)C=C[C@H]43)C[C@@]21C` (stereo partly specified) came in with an RBA of 1.9. Besides, the result with Oryctolagus cuniculus [18] and in the experiment on Oryctolagus cuniculus [19] was inactive.
Turning to `C[C@]12C[C@@H]3CCC4=CC(=O)CC[C@H]4[C@@H]3C[C@@H]1CC[C@@H]2O`, the figures for the RBA (in the experiment filed under Oryctolagus cuniculus [4]; in experiment [1]) were 0.06 and less than 0.4, respectively. For the same compound, the result in the experiment on Rattus norvegicus [5], in the experiment with Rattus norvegicus [6], in the experiment on Rattus norvegicus [7], in the experiment with Rattus norvegicus [8], with Rattus norvegicus [9] and in the experiment on Rattus norvegicus [10] was inactive.
For `COc1ccc2c(c1)CC[C@H]1C[C@@]3(C)C(=CC[C@@H]3OC(C)=O)C=C21`, the RBA in the experiment listed under Oryctolagus cuniculus [4] was less than 0.025; in experiment [1], less than 0.4. Also, the result in the experiment on Rattus norvegicus [20] was inactive.
